# Source: PubChem (several laboratories)
# An excerpt weighted towards active compounds, which were near 1.6% of everything screened.
# MLLE-PAM2 inh: blocks PAM2 peptide binding to the PABP1 MLLE domain; P11940; GST-MLLE / FITC-PAM2 fluorescence polarization; inhibition, % at 20 µM; hit rate 0.36% among 360,000; in the data active means inhibition above about 35%, passing the limit was not always enough
# eIF4H inh: inhibitors of RNA binding by human eIF4H | AID 2012 | eIF4H fluorescence polarization binding assay | Q15056 | hit rate 0.94% among 290,000 | inhibition, % at 35 µM;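 further: calls also rest on retests at 20 µM and on dose response follow-up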
# TCR CD3 inh: inhibitors of human TCR-CD3 interaction. TAMRA-labeled TCR probe fluorescence, biochemical. inhibition, % at 9.4 µM. hit rate 0.37% among 360,000. AID 651800; in the data active means inhibition above about 19%;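 further: recombinant mutant TCR 2C K166C tagged with TAMRA read by polarization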
# PABP FP inh: blocks human PABP binding to poly(A) RNA | hit rate 1% among 290,000 | fluorescence polarization | calls only at 35 µM | AID 2014;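 further: calls also rest on retests at 20 µM and on dose response follow-up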
# RBBP9 inhibitor: blocks human serine hydrolase RBBP9. recombinant RBBP9, FP-Rh probe fluorescence polarization. inhibition, % at 7.94 µM. hit rate 0.2% among 220,000. AID 1515;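 active means inhibition above the campaign mean of all tested compounds plus 3 SD, cut at about 14% in these data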
# Target sequence (O75884 whole entry, looked up): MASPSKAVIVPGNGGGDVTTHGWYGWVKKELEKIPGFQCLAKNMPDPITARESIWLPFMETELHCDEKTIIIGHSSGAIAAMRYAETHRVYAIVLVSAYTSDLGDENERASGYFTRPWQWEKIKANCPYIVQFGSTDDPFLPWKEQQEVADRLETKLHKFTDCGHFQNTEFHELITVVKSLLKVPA
#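 System: RBBP9 protein / Buffer or medium: Tris/NaCl buffer pH 8.0 with 0.1% Pluronic / Probe or stimulus: Serine-hydrolase probe FP-Rh, 375 nM pre-mixing / Dosing: 7.94 µM single dose, 0.794% DMSO / Times: enzyme-compound preincubation 30 min, then probe labeling 45 min, 25 °C / Technique: fluorescence polarization (mP), excitation 525 nm, emission 598 nm / Replication: singlicate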
# Numbers stand for hits; n = inactive; u = inconclusive; x = no result given; + = active, no number. Unless noted, how the calls were made is not given here.
SMILES,MLLE-PAM2 inh,eIF4H inh,TCR CD3 inh,PABP FP inh,RBBP9 inhibitor
O=[n+]1c2c(n([O-])c3cc(F)c(F)cc31)CCCC2,n,65.6,n,n,n
CCCCNC(=O)C1CC(c2cccc([N+](=O)[O-])c2)=NO1 (stereo not given),n,n,n,n,n
Cc1cc(Br)cn2c(Cc3cccc(Cl)c3)c(C3CCCCC3)nc12,x,x,n,x,x
O=C(CCS(=O)(=O)c1ccc(Br)cc1)NCc1ccco1,n,81,n,n,x
Nc1ccc2oc(-c3ccccc3Cl)cc(=O)c2c1O,n,90,n,+,n
COc1ccc(C2CC(=O)C(c3cccc(Cl)c3)=CN2Cc2ccccc2)cc1 (stereo not given),x,x,n,x,x
O=C(c1nc2ccccn2c1CNCCCn1ncc2ccccc21)N1CCOCC1,n,n,n,n,n
C=CCNC(=O)/C(C#N)=C/c1ccccc1[N+](=O)[O-],n,n,n,n,n
Cc1ccccc1-c1nn(-c2ccc(F)cc2F)cc1CNCC(C)O (stereo not given),n,n,n,n,n
CC(C)C1=C2CCCCC2NC(=O)N1 (stereo not given),62,n,n,n,n
CSc1nsc(/C=C/Nc2ccc(F)cc2)c1C#N,n,77,n,+,n
Cn1nc(C(F)(F)F)cc1-c1ccc(/C=C(\C#N)C(=O)c2ccccc2)s1,n,n,n,+,n
COc1ccc(NC(=S)Nc2ccccc2)cn1,n,u,n,n,n
N#C/C(=C\c1ccccc1[N+](=O)[O-])C(=O)NCc1ccccc1,57.1,69.4,n,+,n
COC(=O)c1cc(=O)nc(NN=C(C)C)s1,x,x,n,x,x
NNC(=O)c1cc(O)c(O)c(O)c1,n,n,56.7,n,n
C[C@H]1CN(C(=O)OC(C)(C)C)CCN1c1ccc(N2CCS(=O)(=O)CC2)c(C#N)c1,x,x,n,x,x
CC(=O)N=c1c(C#N)cc2c(=O)n3cccc(C)c3nc2n1Cc1ccco1,n,71.5,n,+,n
CCc1ccc(C(=O)CSC2=C(C#N)C(c3ccco3)C(C(C)=O)=C(C)N2)cc1 (stereo not given),x,71.5,x,n,n
O=C(Oc1c(CN2CCOCC2)cc(Cl)c2cccnc12)c1ccccc1F,n,u,n,+,n
CCOc1ccc(NC(=O)CCS(=O)(=O)c2ccc(Br)cc2)cc1,n,76,n,n,x
CN=c1scc(-c2cccs2)n1/N=C/c1ccccc1O,n,n,n,n,n
CCOC(=O)CN1C(=O)S/C(=C/c2ccco2)C1=O,n,n,n,n,x
COc1ccc([N+](=O)[O-])cc1NC(=O)CCS(=O)(=O)c1ccc(Br)cc1,n,96,n,n,x
CN(C)S(=O)(=O)c1ccccc1N=C=S,n,n,n,n,16.2
SMILES,MLLE-PAM2 inh,eIF4H inh,TCR CD3 inh,PABP FP inh,RBBP9 inhibitor
O=C1c2ccccc2C(=O)c2c1cccc2N1CCCC1,n,n,n,n,n
CCN(CC(=O)Nc1c(F)cccc1F)C(=O)c1ccc2ccccc2n1,n,x,n,x,x
CC1=C(C#N)c2nc(N)c(C#N)c(C)c2/C1=C\c1ccc(-c2ccccc2C(=O)O)o1,n,85.9,n,+,n
COC(=O)C1=C(C(=O)OC)C(c2ccccc2O)c2sc(=O)[nH]c2S1 (stereo not given),45,n,n,n,n
CCCN1CCCCC(NC(=O)c2ccccc2OC)C1=O (stereo not given),x,x,n,x,x
O=C(C1COc2ccccc2O1)N1CCc2ccccc21 (stereo not given),n,79,n,n,n
CCN1C(=O)/C(=C2/C(=O)N3c4c(cc(OC(C)=O)cc42)C(C)=CC3(C)C)SC1=S,n,n,n,n,n
CC(=O)c1ccc(NC(=S)NCCc2ccc(S(N)(=O)=O)cc2)cc1,40,n,n,n,n
N#CC1=C(N)N(c2ccccc2)C(=O)C1,n,n,n,+,n
C=CCN1C(C(=O)OCC)CSCCS1(=O)=O (stereo not given),x,x,n,x,x
Cc1ccc(C)c(NC(=S)NNC(=O)c2csc3c2CCCC3)c1,n,n,n,n,n
COC(=O)C1C2C=CC3(CN(C(C)c4ccc(OC)cc4)C(=O)C13)O2 (stereo not given),n,+,n,+,n
NC(=O)N=Nc1c(O)[nH]c2c(Br)cc(Br)cc12,x,n,x,n,n
O=C(c1ccccc1)C12COc3ccccc3C1ON=C2c1ccccc1 (stereo not given),x,x,n,x,x
CCN(CC)S(=O)(=O)c1cccc(-c2nnc(SCC(=O)c3cc(C)n(C4CC4)c3C)o2)c1,n,70.3,n,+,x
O=C(NC(=S)Nc1cccc(O)c1)c1cncc(Br)c1,42,x,n,x,x
CC(C)C(=O)N(c1ccc2oc(=O)sc2c1)S(=O)(=O)c1cccs1,44.5,n,n,n,n
COc1ccccc1/C=C1\SC(=S)N(Nc2nc(C)cc(C)n2)C1=O,n,n,n,n,n
O=C(O)c1cccc(NC(=S)NC(=O)c2cncc(Br)c2)c1,n,x,n,x,x
O=C1NC(=S)N(C(=O)c2ccc(F)cc2)/C1=C/c1ccccc1,n,72,n,+,n
N#C/C(=C\C=C\c1ccccc1[N+](=O)[O-])C(=O)NCc1ccccc1,n,n,n,n,x
CC(=O)c1cccc(NC(=S)NC(=O)c2ccc(Br)cc2)c1,41,n,n,n,n
Cc1cc(CN2CCN(c3ncc(Cc4ccccc4)cn3)CC2)cc(C)c1O,x,x,n,x,x
Cc1cccc(NC(=S)NNC(=O)c2csc3c2CCCC3)c1,38.3,n,n,n,n
CCOc1ccc2noc3c2c1C(=O)c1ccccc1-3,n,n,n,n,n
SMILES,MLLE-PAM2 inh,eIF4H inh,TCR CD3 inh,PABP FP inh,RBBP9 inhibitor
COc1ccc(S(=O)(=O)N2CCCc3nc(-c4ccc(Br)cc4)ccc32)cc1,x,x,n,x,x
CCOc1ccccc1-c1nc(-c2ccc(NC(=O)Cc3ccccc3OC)cc2)no1,n,53.7,n,+,n
Cc1ccc(CNC(=O)c2ccc(S(=O)(=O)N3CCCCC3)cc2)cc1,n,x,n,x,x
NC(=O)c1sc(=S)n(-c2ccc(Br)cc2)c1N,n,n,n,n,n
Cc1ccc(S(=O)(=O)Nc2nc3ccccc3nc2Nc2cccc(S(=O)(=O)N3CCCC3)c2)cc1,44.9,u,n,u,n
S=c1nc(-c2sccc2OCc2ccc(Cl)cc2Cl)[nH][nH]1,37,n,n,n,n
COc1ccc(NC(=S)Nc2cccc3cnccc23)cc1,n,n,n,+,n
Cc1ccccc1-c1nn(-c2ccc(F)cc2F)cc1CNC1CC1,n,54,n,+,n
C[C@H](CO)N1C[C@H](C)[C@@H](CN(C)C(=O)C2CC2)OCc2cn(nn2)CCCC1=O,x,x,n,x,x
COc1ccc(/C=C(/NC(=O)c2ccccc2)C(=O)N/N=C/c2ccncc2)c(OC)c1,n,+,n,n,n
O=C(NCSc1ccccc1)c1ccccc1,42,x,n,x,x
O=C1CSC(=S)N1/N=C/c1cccnc1,43.5,n,n,n,n
CN(C)c1ccc(N/C=C/C(=O)c2ccc(F)cc2)cc1,n,47,x,+,n
Cc1ccccc1-n1c2nc(=O)n(C)c(=O)c-2cc2ccccc21,n,n,n,+,n
